Most compounds without a hit are left out; they make up all but 2.8% or so of the library.
MC4R barr agon: activates human MC4R beta-arrestin recruitment | P32245 | U2OS MC4R beta-arrestin complementation, luminescence; percent of melanotan II response, DMSO zero | activation, % at 8.9 µM | 0.98% of 360,000 active;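 active = activation above a per-plate cutoff, the mean activation of sample wells on that plate plus 3 SD, cut at about 8% in these data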
Target sequence (P32245 whole entry, looked up): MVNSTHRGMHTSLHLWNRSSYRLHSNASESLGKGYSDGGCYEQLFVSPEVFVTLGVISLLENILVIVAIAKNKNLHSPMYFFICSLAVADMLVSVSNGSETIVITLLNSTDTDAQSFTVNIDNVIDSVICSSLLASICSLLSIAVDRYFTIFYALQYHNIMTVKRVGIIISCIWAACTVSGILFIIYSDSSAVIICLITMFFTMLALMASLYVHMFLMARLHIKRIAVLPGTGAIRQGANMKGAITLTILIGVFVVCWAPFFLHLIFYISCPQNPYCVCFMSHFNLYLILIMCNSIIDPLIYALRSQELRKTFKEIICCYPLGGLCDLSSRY
MC4R antagonist: human MC4R antagonism in cAMP assay; inhibition, % at 6.5 µM; P32245; AID 540295; MC4R-expressing cells, MTII-stimulated cAMP, LANCE TR-FRET; 0.48% of 360,000 active;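 active = inhibition above its plate's cutoff, the mean of tested wells on that plate plus 3 SD, cut at about 29% in these data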;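 also: 0% = Melanotan II alone and 100% = Melanotan II plus saturating MCL0020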
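System: U2OS cells stably expressing human melanocortin 4 receptor (MC4R). Reagent: Melanotan II challenge after compound preincubation. Doses: 6.5 µM. Times: 30-min compound, 1-h challenge, 1-h detection, room temperature. Measured by: TR-FRET with Eu-cAMP and labeled anti-cAMP, 671 nm. Replicates: singlicate.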
HTR2A ag: agonists of mouse serotonin 5-HT2A receptor (HTR2A); 0.66% of 360,000 active; CHO-K1 mHTR2A beta-arrestin complementation, luminescence; percent of 30 µM serotonin response; P35363; activation, % at 7.6 µM;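 active = activation above a run cutoff, the mean activation of all tested compounds plus 3 SD, cut at about 14% in these data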;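 also: 0% = plate median of compound wells and 100% = 30 µM serotonin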
EBI2 antag: EBI2 (human) antagonism. P32249. EBI2 beta-arrestin recruitment, luminescence, 7a,25-OHC stimulated. inhibition, % at 5 µM. 0.81% of 360,000 active. AID 651636; in the data active = inhibition above about 38%;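 also: enzyme fragment complementation signal reports receptor beta-arrestin coupling in cells; 0% = agonist plus DMSO wells and 100% = wells without agonist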
Target sequence (P32249 whole entry, looked up, the tested form may be a part): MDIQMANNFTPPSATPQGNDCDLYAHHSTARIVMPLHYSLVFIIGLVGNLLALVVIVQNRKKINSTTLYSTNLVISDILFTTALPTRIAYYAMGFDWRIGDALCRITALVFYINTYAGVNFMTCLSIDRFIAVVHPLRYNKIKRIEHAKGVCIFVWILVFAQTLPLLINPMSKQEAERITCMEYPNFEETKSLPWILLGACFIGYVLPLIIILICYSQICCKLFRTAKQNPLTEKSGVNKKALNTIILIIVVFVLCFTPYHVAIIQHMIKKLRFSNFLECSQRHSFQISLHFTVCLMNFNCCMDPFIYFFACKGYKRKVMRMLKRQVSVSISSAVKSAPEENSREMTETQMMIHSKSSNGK
EBI2 antag conf: EBI2 (human) antagonism, single concentration confirmation. shares compounds with EBI2 antag. EBI2 beta-arrestin luminescence, 7a,25-OHC antagonism. inhibition, % at 5 µM. 29% of 2,400 active;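 active = inhibition of at least 50%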
EBI2 ag: EBI2 agonism counter-screen | shares compounds with EBI2 antag | EBI2-expressing cells, agonist mode, luminescence, 60 min; 0% vehicle, 100% 7α,25-dihydroxycholesterol control | activation, % at 5 µM | 2,400 tested, under 10 active | AID 652000;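 active = activation of at least 50%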
bGal cs: inhibits E. coli beta-galactosidase, counter-screen for EBI2 antagonists. inhibition, % at 5 µM. purified beta-galactosidase, luminescent Galacton Star, 15 min. shares compounds with EBI2 antag. AID 652176. 1% of 2,400 active;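 active = replicate-average signal at least 3 plate SD below neutral wells, shown as high inhibition, flagging enzyme-inhibiting false positives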;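 also: 0% = DMSO wells with enzyme and 100% = wells lacking enzyme; higher means stronger loss of beta-gal luminescence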
* marks the source's active call; other numbers are inactive results; x = no result shown.

SMILES	MC4R barr agon	MC4R antagonist	HTR2A ag	EBI2 antag	EBI2 antag conf	EBI2 ag	bGal cs
CCN1CCN(Cc2ccc(NC(=O)c3ccc(C)c(NC(=O)c4cccc(-c5cn[nH]c(=O)c5)c4)c3)cc2C(F)(F)F)CC1	-0.6	3.7	-9.3	3.6	x	x	x
Cc1cc(C)c(S(=O)(=O)Nc2ccccc2-c2ccccc2)c(C)c1	2.4	14.7	-7.8	57.1*	27.9	-0.2	7.4
O=C(CCNC(=O)c1ccc([N+](=O)[O-])cc1)NNC(=O)c1ccccc1F	0.4	-0.2	10.9	-0.8	x	x	x
Cc1cc2cc(CNC(=O)c3ccc(S(=O)(=O)N4CCCCC4)cc3)ccc2[nH]1	-1.4	10.4	-8.9	47.1*	36.4	1.2	7.6
CN1CCC(C)(C(=O)Nc2ccc3c(c2)OCCO3)C1 (configuration not stated)	-1.3	1.7	-0.8	8.2	x	x	x
CCN(CC(=O)Nc1ccc(NC(C)=O)cc1)C(=O)CCN1C(=O)c2cccc([N+](=O)[O-])c2C1=O	-2.1	5.1	4.2	-6.3	x	x	x
Cc1ccccc1-c1cc(C(=O)Nc2sc(C(=O)OC(C)C)c(C)c2C#N)c2ccccc2n1	1.5	7.2	5.2	8.7	x	x	x
NNC(=S)Nc1ccc(S(=O)(=O)N2CCCCC2)cc1	-2.5	7.7	2.6	43.6*	37.8	0.7	6.0
COc1ccc(CCCNC(=O)C2CCC(=O)N(Cc3ccc(Cl)cc3)C2)cc1 (configuration not stated)	0.9	1.7	-3.8	49.0*	24.0	-0.1	9.1
OC(CNCCc1ccc(Cl)cc1)COCc1ccco1 (configuration not stated)	1.8	17.5	-3.4	12.1	x	x	x
COC(=O)/C=C1\OCc2c(F)cccc21	x	x	0.3	-0.5	x	x	x
CCCc1nc2ccccc2n1C(C(=O)NC(C)(C)C)C1CC1 (configuration not stated)	x	x	-1.2	-5.3	x	x	x
Cc1ccc(C)c(N2CCN(C(=O)c3ccc4nc(-c5ccco5)c(-c5ccco5)nc4c3)CC2)c1	-0.5	7.1	0.6	44.5*	32.6	-0.5	10.9
C=CCC1(CC=C)CCCN1C(=O)C1CCC(=O)N(CCc2ccc(Cl)cc2)C1 (configuration not stated)	-0.7	2.5	-3.8	79.4*	41.4	-2.0	-5.7
COc1ccc(C(=O)O/N=C(\N)c2ccccc2)cc1	-0.2	11.8	0.7	0.2	x	x	x
COc1cccc(-c2cc(C(=O)N3CCN(Cc4ccc5c(c4)OCO5)CC3)on2)c1	-0.5	6.3	0.0	70.2*	54.0*	-0.2	-11.1
Cc1ccc2nc(SCn3nnc4ccccc4c3=O)[nH]c2c1	-0.2	6.4	1.5	1.9	x	x	x
O=C(CSc1nnc(C23CC4CC(CC(C4)C2)C3)o1)Nc1ccc(N2CCOCC2)c(Cl)c1	-0.4	7.7	7.0	58.1*	19.1	-2.3	-7.0
COc1cccc(NC(=O)Cn2c3ccccc3c3nc4n(c(=O)c32)CCCS4)c1	-2.4	1.2	5.4	82.6*	49.9	1.0	3.6
CCN(CC)S(=O)(=O)c1ccc2[nH]c(=O)cc(C(=O)NCc3ccccc3)c2c1	0.1	8.2	9.6	-11.1	x	x	x
CCC(=O)N1CCCC(C)(C(=O)Nc2ccc(OC(F)F)cc2)C1 (configuration not stated)	-0.5	-0.9	-0.3	-12.1	x	x	x
O=C(NC(NC(=S)Nc1ccccc1C(=O)O)C(Cl)(Cl)Cl)c1ccco1 (configuration not stated)	0.3	7.6	-0.7	-26.7	x	x	x
C(=C\c1ccccc1)/CN1CCN(C(c2ccccc2)c2nnnn2-c2ccc3c(c2)OCCO3)CC1 (configuration not stated)	x	x	-10.6	51.1*	37.5	0.3	6.7
Cc1ccc2oc(=O)n(CCCOc3ccccc3C)c2c1	3.4	0.3	-4.3	43.6*	39.3	0.5	8.1
Cc1cc(C)c2oc(C(=O)N3CCN(Cc4ccccc4)CC3)cc(=O)c2c1	-1.9	-4.6	8.2	58.2*	31.6	-0.8	-10.3
SMILES	MC4R barr agon	MC4R antagonist	HTR2A ag	EBI2 antag	EBI2 antag conf	EBI2 ag	bGal cs
N#C/C(=C\c1ccc(Br)s1)C(=O)N1CCN(c2ccccc2)CC1	-0.2	-5.2	2.9	73.2*	20.6	0.0	8.0
COc1cc(/C=C(/NC(C)=O)C(=O)O)cc(Cl)c1OCc1ccc(Br)cc1	-1.3	14.6	2.1	-3.1	x	x	x
Cc1oc(-c2ccc(Cl)cc2)cc1C(=O)NC1CCN(Cc2ccccc2)CC1	0.7	13.6	-8.4	41.0*	17.5	-0.9	-13.1
COc1ccc(C2=NOC(Cn3nc(C(=O)NCc4ccc(C)cc4)cc3-c3ccccc3)C2)cc1 (configuration not stated)	-2.0	17.5	-5.2	44.0*	39.1	-1.2	-9.0
O=[N+]([O-])c1cccc(SSc2cccc([N+](=O)[O-])c2)c1	-2.6	-12.5	1.0	29.4	x	x	x
Cc1ccc(/C=N/NC(=O)CSc2nnc(-c3ccccc3)n2-c2ccc(Cl)cc2)o1	-2.1	10.4	1.6	-17.0	x	x	x
COc1ccc(CNC(=O)CN(C(=O)CCC(=O)Nc2ccccn2)c2cccc(C)c2)cc1	-1.3	11.5	2.4	7.5	x	x	x
COc1ccc(S(=O)(=O)N(C)CC(=O)Nc2ccccc2OC)cc1C	-1.7	-6.0	-1.7	11.4	x	x	x
Cc1ccc(NC(=S)Nc2ccc(C(C)C)cc2)cc1S(=O)(=O)N1CCCCCC1	-1.7	5.3	3.5	49.6*	50.9*	0.7	5.2
O=C(Oc1ccc(Cl)c2cccnc12)c1cccc([N+](=O)[O-])c1	-2.3	23.0	-5.2	53.6*	22.0	1.2	10.1
COc1cccc(-c2cc(C(=O)N3CCN(Cc4ccccc4)CC3)no2)c1	-1.3	2.5	-5.3	51.1*	28.8	-0.4	-8.0
COc1ccc(N2CCN(CCCn3cnc4c(OC)ncnc43)CC2)cc1	1.6	7.2	-4.8	-11.9	x	x	x
COc1cc(OC)cc(C(=O)N2CCN(C(=O)COc3ccc4ccccc4c3)CC2)c1	0.3	2.1	-1.4	84.7*	67.6*	-0.4	-6.1
COc1cccc(N2CCN(C(=O)c3cc(-c4ccccc4)nc4c3cnn4C(C)C)CC2)c1	5.5	8.4	-5.6	12.8	x	x	x
Cc1ccc(CNC(=O)c2ccc(S(=O)(=O)N3CCCCCC3)cc2)cc1	6.2	1.9	-1.6	71.7*	34.6	-0.9	-7.5
COc1ccc(NC(=O)c2ccc(C)cc2Cl)c([N+](=O)[O-])c1	2.4	0.1	-0.7	-0.5	x	x	x
COc1nccnc1NS(=O)(=O)c1ccc(N)cc1	0.5	2.7	4.0	-5.1	x	x	x
CC(C)C1CCN(C(=O)C2CCC(=O)N(CCc3ccc(Cl)cc3)C2)CC1 (configuration not stated)	1.5	0.9	0.4	78.9*	50.2*	0.1	11.7
COc1ccc(CNc2oc(COc3ccc(Cl)cc3)nc2C#N)cc1	0.1	-0.2	-10.0	42.1*	28.8	-0.2	1.0

High-throughput results from PubChem BioAssay.
